From PubChem BioAssay
Calls of active or inactive are those of the source.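 How the source made its calls, unless noted: active means viability at or below 10% of carrier control in both of two separate runs; inconclusive means viability at or below 10% in only one of the two runs; inactive means the rest.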

What was measured:
[1] = Her2 expression decrease, cell viability multiplex – SKBR3 breast tumor cells, AlphaScreen, ATP viability, primary screen (AID 461;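 active means Her2 level under about 52% in both replicate screens, with viability over 70% of control, limit read from the data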;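 on Her2 level: lower value means less Her2 protein in the cells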;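 on viability: percent of carrier control wells set as 100% viability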); settings: SKBR3 Her2 protein level, 18-24 h, measured here: SKBR3 viability, ATP luminescence, at 10 µM
[2] = molecular target: Receptor tyrosine-protein kinase erbB-2 (Homo sapiens) (UniProt P04626); experiment: as above; settings: 18-24 h, at 10 µM, stronger effect = lower value
Chain of Receptor tyrosine-protein kinase erbB-2 (Homo sapiens) (P04626 whole entry, looked up): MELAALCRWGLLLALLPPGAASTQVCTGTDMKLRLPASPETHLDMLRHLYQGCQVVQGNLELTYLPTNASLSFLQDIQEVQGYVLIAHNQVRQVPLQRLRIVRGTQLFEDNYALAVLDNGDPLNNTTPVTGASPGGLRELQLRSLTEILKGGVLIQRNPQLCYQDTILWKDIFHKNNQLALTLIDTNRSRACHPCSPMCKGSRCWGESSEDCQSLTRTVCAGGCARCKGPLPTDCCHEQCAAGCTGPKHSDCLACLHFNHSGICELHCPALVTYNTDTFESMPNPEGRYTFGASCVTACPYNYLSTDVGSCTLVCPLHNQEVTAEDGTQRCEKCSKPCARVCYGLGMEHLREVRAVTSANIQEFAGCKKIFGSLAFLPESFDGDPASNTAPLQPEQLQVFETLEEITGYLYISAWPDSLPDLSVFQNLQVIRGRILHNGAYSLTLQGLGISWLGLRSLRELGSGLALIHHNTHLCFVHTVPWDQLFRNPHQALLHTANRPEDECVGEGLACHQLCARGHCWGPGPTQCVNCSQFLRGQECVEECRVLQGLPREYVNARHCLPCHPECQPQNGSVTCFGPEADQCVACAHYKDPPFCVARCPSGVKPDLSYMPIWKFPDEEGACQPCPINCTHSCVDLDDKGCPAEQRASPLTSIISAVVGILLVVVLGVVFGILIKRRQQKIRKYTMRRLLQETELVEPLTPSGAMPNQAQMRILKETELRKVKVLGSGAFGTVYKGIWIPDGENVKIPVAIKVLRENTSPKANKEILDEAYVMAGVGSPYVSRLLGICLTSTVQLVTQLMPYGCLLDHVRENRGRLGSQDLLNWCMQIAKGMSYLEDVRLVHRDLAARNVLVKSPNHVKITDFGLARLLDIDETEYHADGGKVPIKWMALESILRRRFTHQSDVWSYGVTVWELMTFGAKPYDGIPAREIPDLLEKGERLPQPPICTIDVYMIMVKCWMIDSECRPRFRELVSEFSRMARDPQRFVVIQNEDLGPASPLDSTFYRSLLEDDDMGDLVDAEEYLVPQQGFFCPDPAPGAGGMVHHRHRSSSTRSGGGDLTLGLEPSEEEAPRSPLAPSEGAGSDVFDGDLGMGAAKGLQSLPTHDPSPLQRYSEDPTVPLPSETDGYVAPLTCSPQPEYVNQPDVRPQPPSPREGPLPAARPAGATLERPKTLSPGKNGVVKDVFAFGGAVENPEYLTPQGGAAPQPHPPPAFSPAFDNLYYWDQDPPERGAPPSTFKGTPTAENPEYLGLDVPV

[3] = reduced viability of SK-BR-3 breast cancer cells – cell-based, 24 h, human, pilot screen (AID 572); settings: SK-BR-3 viability, CellTiter-Glo luminescence, at 10 µM, stronger effect = lower value;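 further: compound exposure lasted between 18 and 24 h rather than exactly 24 h; 100% = carrier-treated control wells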
[4] = HUVEC growth inhibition – cell-based, human, primary screen (AID 575;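 active means viability at or below 30% in both replicate assays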;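 further: 100% = median of untreated cell wells with 0.1% DMSO on each plate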); settings: HUVEC proliferation, CellTiter-Glo luminescence, 72 h; at 10 µM; stronger effect = lower value
Procedure, shortened: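 Material: primary human umbilical vein endothelial cells / Schedule: 72 h exposure, 37 °C, 5% CO2, 30 min RT equilibration / Signal: ATP-based CellTiter-Glo luminescent read / Read-out basis: percent of median DMSO-control luminescence / Control set: 32 DMSO-only cell-control wells (high), 32 MePR drug-control wells (low) per plate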

[5] = H69AR cell proliferation blockers – human, duplicate replicates, primary screen (AID 580;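 active means viability at or under a set limit in both replicates, limit being median viability minus 3 SD, cut at about 48% in these data, passing the limit was not always enough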;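 further: 100% = mean luminescence of untreated wells and 0% = no signal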); settings: H69AR lung tumor cells viability, ATP luminescence, 72 h; at 10 µM; stronger effect = lower value
[6] = MRP1 drug-resistance reversers in H69AR cells – cell-based, doxorubicin co-treatment, pilot screen (AID 601;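 active means viability loss from added drug above about 55%, and viability with drug at most 40%, in both replicates, limit read from the data, passing the limit was not always enough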); settings: CellTiter-Glo, 72 h, at 10 µM; for differential viability (reversal): stronger effect = higher value
[7] = yeast transport mutant growth inhibition pilot in 384-well plates, post-Golgi transport modulator project (AID 636; in the data active means inhibition above about 31%); settings: absorbance 615 nm, about 18 h, stronger effect = higher value
[8] = growth suppression of yeast trafficking mutant, preliminary HTS, modulators of trafficking downstream of Golgi apparatus project, 1536-format plate, OD 615 nm (AID 637; in the data active means inhibition above about 30%); settings: yeast transport mutant growth, absorbance 615 nm, 18 h; stronger effect = higher value
[9] = H69AR cells + 2 uM doxorubicin, measured here: viability with 2 uM doxorubicin, stronger effect = lower value
[10] = H69AR cells, compound alone cytotoxicity

Structure (SMILES) | viability [1] [%] | Her2 level [2] | viability [3] | viability [4] | viability [5] | differential viability (reversal) ([6]; H69AR cells + 2 uM doxorubicin) | viability [6, 9] [%] | viability [6, 10] [%] | inhibition [7] | inhibition [8]
C=CCn1c(SCC(=O)c2cc(C)n(C(C)COC)c2C)nc2sc(C)c(C)c2c1=O (stereo not given) | 97.5 | 77% (inactive) | 97.5% (inactive) | 68.2% (inactive) | 82.8% (inactive) | 60.8% (active) | 21.9 | 82.8 | -8.77% (inactive) | -4.6% (inactive)
COc1ccc(CNc2nc3nc(C)cc(C)n3n2)cc1OC | 104 | 94.5% (inactive) | 104% (inactive) | 111% (inactive) | 108% (inactive) | 5.1% (inactive) | 103 | 108 | -1.71% (inactive) | 7.21% (inactive)
COc1ccccc1Nc1nc(N)nc(CN2CCN(c3ccccc3F)CC2)n1 | 96 | 120% (inactive) | 96% (inactive) | 98.9% (inactive) | 81.3% (inactive) | -8.69% (inactive) | 90 | 81.3 | 1.71% (inactive) | 11.5% (inactive)
CC1CN(C(=O)CSc2nnc(-c3ccncc3)n2-c2ccccc2)CC(C)O1 (stereo not given) | 101 | 112% (inactive) | 101% (inactive) | 103% (inactive) | 97.6% (inactive) | -5% (inactive) | 103 | 97.6 | -1.08% (inactive) | 0.32% (inactive)
O=c1c2nnn(Cc3ccccc3)c2ncn1-c1ccccc1 | 103 | 90.5% (inactive) | 103% (inactive) | 111% (inactive) | 108% (inactive) | 5.12% (inactive) | 103 | 108 | -6.27% (inactive) | 4.1% (inactive)
c1ccc(-n2c(Sc3cnccn3)nnc2-c2cccs2)cc1 | 114 | 109% (inactive) | 114% (inactive) | 89.1% (inactive) | 95.8% (inactive) | 7.33% (inactive) | 88.5 | 95.8 | -5.41% (inactive) | -3.49% (inactive)
O=C(O)CN(c1ccccc1)C1SC(=O)NC1=O (stereo not given) | 85.5 | 87.5% (inactive) | 85.5% (inactive) | 98.5% (inactive) | 86.8% (inactive) | 3.04% (inactive) | 83.8 | 86.8 | -4.93% (inactive) | 2.79% (inactive)
O=C1N2c3ccccc3CCc3cccc(c32)C1(O)C(F)(F)F (stereo not given) | 94.5 | 90.5% (inactive) | 94.5% (inactive) | 96.4% (inactive) | 95.7% (inactive) | 0.66% (inactive) | 95 | 95.7 | -5.87% (inactive) | 6.56% (inactive)
Cc1cc(C)n(-c2ccc(C(=O)Nc3ccc4c(c3)OCCO4)cc2)n1 | 93 | 77.5% (inactive) | 93% (inactive) | 62.2% (inactive) | 89% (inactive) | -6.18% (inactive) | 95.2 | 89 | 1.03% (inactive) | -2% (inactive)
C=CCn1cnc2c(NCc3ccccc3)ncnc21 | 85.5 | 94% (inactive) | 85.5% (inactive) | 96.9% (inactive) | 97.1% (inactive) | -3.4% (inactive) | 100 | 97.1 | 1.71% (inactive) | -7.9% (inactive)
CCCCN(Cc1cc2cc(OC)ccc2[nH]c1=O)C(=O)COc1ccccc1 | 73 | 79% (inactive) | 73% (inactive) | 108% (inactive) | 93.6% (inactive) | -4.48% (inactive) | 98.1 | 93.6 | -0.13% (inactive) | 0.82% (inactive)
CCn1c(=O)cc(SCC(=O)N2CCOCC2)c2ccccc21 | 92 | 75% (inactive) | 92% (inactive) | 63.1% (inactive) | 85.4% (inactive) | 17.4% (inactive) | 68 | 85.4 | -6.05% (inactive) | -3.45% (inactive)
CCCCCc1c(O)c2ccccc2[nH]c1=O | 108 | 91.5% (inactive) | 108% (inactive) | 124% (inactive) | 98.1% (inactive) | 3.62% (inactive) | 94.5 | 98.1 | -1.71% (inactive) | 2.46% (inactive)
CCOC(=O)c1c(N)sn(-c2ccccc2)c1=S | 87 | 108% (inactive) | 87% (inactive) | 101% (inactive) | 85.3% (inactive) | -5.28% (inactive) | 90.6 | 85.3 | -0.9% (inactive) | 2.17% (inactive)
CCOC(=O)c1[nH]c2ccc(OC)cc2c1NC(=O)CCN1CCC(C)CC1 | 101 | 94.5% (inactive) | 101% (inactive) | 94.1% (inactive) | 96.8% (inactive) | -0.37% (inactive) | 97.2 | 96.8 | -3.12% (inactive) | -8.73% (inactive)
COc1ccc(N2CCN(C(=O)COc3ccc4ccccc4c3)CC2)cc1 | 77.5 | 86.5% (inactive) | 77.5% (inactive) | 84.8% (inactive) | 108% (inactive) | 17.1% (inactive) | 90.8 | 108 | -6.35% (inactive) | 3.11% (inactive)
CCn1nnc(-c2ccccc2NC(=O)c2ccc(-n3cnnn3)cc2)n1 | 95.5 | 87% (inactive) | 95.5% (inactive) | 67.7% (inactive) | 75.7% (inactive) | 1.74% (inactive) | 73.9 | 75.7 | -0.79% (inactive) | 1.15% (inactive)
Nc1c(S(=O)(=O)c2cccs2)c2nc3ccccc3nc2n1CC1CCCO1 (stereo not given) | 79.5 | 89.5% (inactive) | 79.5% (inactive) | 85.2% (inactive) | 85.9% (inactive) | 4.9% (inactive) | 81 | 85.9 | -2.21% (inactive) | -1.33% (inactive)
N#Cc1cn(CC(=O)N2CCCC2)c2ccccc12 | 118 | 85% (inactive) | 118% (inactive) | 100% (inactive) | 93.6% (inactive) | 8.44% (inactive) | 85.2 | 93.6 | -3.29% (inactive) | 1.15% (inactive)
Cc1cccc(NC2SC(=O)N(c3ccccc3)C2=O)c1 (stereo not given) | 100 | 81% (inactive) | 100% (inactive) | 88.9% (inactive) | 87.6% (inactive) | -10.4% (inactive) | 97.9 | 87.6 | -3.25% (inactive) | -5.5% (inactive)
O=C1CCC(=O)N1OCCCCOc1ccccc1 | 123 | 93% (inactive) | 123% (inactive) | 107% (inactive) | 96.2% (inactive) | 5.21% (inactive) | 91 | 96.2 | -3.55% (inactive) | 0.48% (inactive)
COc1cc2c(cc1OC)C(c1cc(OC)c(OC)c(OC)c1)NCC2 (stereo not given) | 95.5 | 81% (inactive) | 95.5% (inactive) | 92.4% (inactive) | 91.9% (inactive) | -0.03% (inactive) | 91.9 | 91.9 | -3.95% (inactive) | -0.97% (inactive)
O=C(CCn1c(=S)[nH]c2ccccc2c1=O)NCC1CCCO1 (stereo not given) | 118 | 100% (inactive) | 118% (inactive) | 111% (inactive) | 98.2% (inactive) | 6.03% (inactive) | 92.2 | 98.2 | -6.13% (inactive) | 0.66% (inactive)
O=C(COC(=O)CCc1c[nH]c2ccccc12)NC1CCS(=O)(=O)C1 (stereo not given) | 87.5 | 96% (inactive) | 87.5% (inactive) | 90.8% (inactive) | 90.1% (inactive) | 1.06% (inactive) | 89.1 | 90.1 | 1.04% (inactive) | -4.76% (inactive)
CCSCCC(NC1=CC(=O)CC(C)(C)C1)C(=O)O (stereo not given) | 92 | 89% (inactive) | 92% (inactive) | 116% (inactive) | 101% (inactive) | 5.77% (inactive) | 94.8 | 101 | 1.58% (inactive) | -3.45% (inactive)
CCSc1nnc(-c2cccs2)o1 | 89 | 106% (inactive) | 89% (inactive) | 87.3% (inactive) | 92.3% (inactive) | -4.3% (inactive) | 96.6 | 92.3 | -0.13% (inactive) | -2.83% (inactive)
CS(=O)(=O)N(CC(=O)NCc1ccccn1)c1ccc2c(c1)OCCO2 | 104 | 104% (inactive) | 104% (inactive) | 96.8% (inactive) | 97.8% (inactive) | 9.83% (inactive) | 87.9 | 97.8 | -6.93% (inactive) | 4.35% (inactive)
COC(=O)Nc1ccc(S(=O)(=O)N(C)CC(F)(F)C(F)F)cc1 | 107 | 102% (inactive) | 107% (inactive) | 107% (inactive) | 93.1% (inactive) | -1.14% (inactive) | 94.2 | 93.1 | -6.05% (inactive) | 1.8% (inactive)
